IDH1 mut inh: inhibitors of IDH1 R132H reductase, primary screen, biochemical, plate reader, single point; AID 624101, 2012; inhibition, % at 10 µM; 70,000 compounds, 0.18% hits; diaphorase/resazurin fluorescence, 60 min; Isocitrate dehydrogenase [NADP] cytoplasmic (Homo sapiens), O75874; in the data active means inhibition above about 34%; inconclusive means no clear call, values can overlap the other calls; inactive means below about 11%;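 further: 0% = DMSO and 100% = no enzyme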
T cruzi growth-1: T. cruzi intracellular proliferation inhibitors, primary screen, cell-based, beta-gal Tulahuen parasites, NIH3T3 host, luminescence; inhibition, % at 8.34 µM; T. cruzi beta-gal in NIH3T3, GalScreen luminescence, 90 h; 77,000 compounds, 5.9% hits;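 active means mean inhibition above about 93%, with at least 55% of replicates each passing it, limit read from the data, passing the limit was not always enough; inconclusive means only one of those two conditions holds; inactive means neither condition holds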
KDM4C inh: inhibitors of GASC-1 (KDM4C) histone demethylase, primary screen, biochemical, single concentration HTS; inhibition, % at 12.5 µM; 96,000 compounds, 0.15% hits; Lysine-specific demethylase 4C (Homo sapiens), Q9H3R0; AID 720574, 2013; GST-KDM4C 2-372, H3K9me3 peptide, LANCE TR-FRET;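 active means mean replicate inhibition above about 25%, with at least 55% of replicates also reaching it, limit read from the data, passing the limit was not always enough; inconclusive means only one of those two conditions met; inactive means neither condition met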
Target sequence (Q9H3R0 2-372 limits assumed): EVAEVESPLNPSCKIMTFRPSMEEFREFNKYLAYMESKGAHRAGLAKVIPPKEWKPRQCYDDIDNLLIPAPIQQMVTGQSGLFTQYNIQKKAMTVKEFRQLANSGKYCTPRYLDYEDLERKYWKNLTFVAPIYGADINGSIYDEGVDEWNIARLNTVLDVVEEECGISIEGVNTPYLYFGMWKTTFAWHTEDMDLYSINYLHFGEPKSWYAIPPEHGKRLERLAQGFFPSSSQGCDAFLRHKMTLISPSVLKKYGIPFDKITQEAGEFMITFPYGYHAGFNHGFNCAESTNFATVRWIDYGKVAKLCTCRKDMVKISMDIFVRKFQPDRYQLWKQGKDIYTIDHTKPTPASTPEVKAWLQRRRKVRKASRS
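System – N-terminal GST-fused human GASC-1 (KDM4C) fragment, residues 2-372 · Input – enzyme final amount 10 nM · Technique – LANCE TR-FRET, Eu antibody, ULight-streptavidin, EDTA, ex 340 nm, em 618/671 nm · Medium – HEPES buffer, pH 7.5, plus ascorbate · Incubation – enzyme reaction 30 min, then detection 60 min, both room temperature · Reagent – H3K9me3 peptide with Fe(II)/2OG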
T cruzi growth-2: T. cruzi intracellular proliferation inhibitors, confirmation, cell-based, NIH3T3 host, beta-gal parasite, luminescence, cherry-pick; shares compounds with T cruzi growth-1; T. cruzi beta-gal in NIH3T3, GalScreen luminescence, 90 h; inhibition, % at 8.35 µM; 5,600 compounds, 72% hits; AID 651739, 2012;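 active means mean replicate inhibition above about 95% and at least 55% of replicates individually reaching it, limit read from the data; inconclusive means only one of the two criteria is met; inactive means neither criterion is met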
T cruzi growth-3: inhibitors of intracellular T. cruzi replication, confirmation, NIH3T3 host cells, beta-gal parasites, cherry-pick, set 2. shares compounds with T cruzi growth-1. T. cruzi beta-gal in NIH3T3, GalScreen luminescence, 90 h. inhibition, % at 2.09 µM. 5,600 compounds, 21% hits;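 active means mean inhibition above about 95%, with at least 55% of replicates also reaching it, limit read from the data; inconclusive means meets just one of the two conditions; inactive means meets neither condition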;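 further: plate controls were neutral control median for no effect and positive control median for full effect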
3T3 cytotox: cytotoxicity in mouse NIH/3T3 fibroblasts, confirmation, cytotoxicity control for T. cruzi proliferation inhibitor project, cell-based, cherry-pick, single point; NIH/3T3 viability, CellTiter-Glo ATP luminescence, 90 h; 5,600 compounds, 14% hits; cytotoxicity (signal decrease), % at 8.35 µM; shares compounds with T cruzi growth-1;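 active means mean signal decrease across replicates above about 35% based on untreated-well scatter, with enough replicates individually passing, limit read from the data; inconclusive means no rule stated though some were filed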;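 further: 0% = median of neutral control wells and 100% = median of positive control wells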
3T3 cytotox 2: NIH/3T3 fibroblast cytotoxicity, confirmation, cytotoxicity control, cell-based, cherry-pick, single point, set 2. inhibition, % at 24.9 µM. shares compounds with T cruzi growth-1. 5,600 compounds, 56% hits. AID 651744, 2012. NIH/3T3 viability, CellTiter-Glo ATP luminescence, 90 h;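 active means mean loss of cell viability signal at or above a set limit, and enough replicates individually reaching it; inconclusive means meets only the mean limit or only the replicate share; inactive means meets neither condition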;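 further: 0% = median of neutral control wells and 100% = median of positive control wells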
* hit, by the source's call; u = inconclusive; x = not tested or not shown. This excerpt belongs to a sample that is enriched for hits.

SMILES	IDH1 mut inh	T cruzi growth-1	KDM4C inh	T cruzi growth-2	T cruzi growth-3	3T3 cytotox	3T3 cytotox 2
CC(C)CC#Cc1ccc2c(c1)O[C@H](CN(C)C(=O)C1CCC1)[C@H](C)CN([C@H](C)CO)S2(=O)=O	1	84	1	x	x	x	x
C[C@H](CO)N1C[C@H](C)[C@@H](CN(C)S(=O)(=O)c2cccs2)OCCCC[C@H](C)Oc2ccc(NC(=O)NC3CCCCC3)cc2C1=O	x	76	1	x	x	x	x
CN(C)CC(=O)N1CCCCN2[C@H](CO)[C@@H](c3ccc(-c4cccnc4)cc3)[C@H]2C1	x	57	-1	x	x	x	x
C[C@H]1CN([C@@H](C)CO)C(=O)c2cc(NS(=O)(=O)c3cccs3)ccc2O[C@H]1CN(C)Cc1ccc(-c2ccccc2)cc1	0	u	-2	85	-7	7	55*
O=C(Nc1ccccc1)N1C[C@@H]2[C@H](c3ccccc31)[C@@H](CO)N2C(=O)c1ccccc1F	x	53	2	x	x	x	x
C[C@@H]1CN([C@@H](C)CO)C(=O)c2cc(/C=C/c3ccccc3)cnc2O[C@H]1CN(C)Cc1ccccc1F	0	127*	-3	u	108*	5	105*
C[C@@H]1CN([C@@H](C)CO)S(=O)(=O)c2ccc(-c3cccc(F)c3)cc2O[C@H]1CN(C)S(C)(=O)=O	-4	62	-1	x	x	x	x
CC12CCC(C(=O)Nc3ccncc3)(c3nc4ccccc4nc31)C2(C)C (stereo unspecified)	4	x	x	x	x	x	x
C[C@@H]1CN([C@@H](C)CO)S(=O)(=O)c2ccc(C#CC3CC3)cc2O[C@H]1CN(C)Cc1ccccc1F	0	101*	15	95*	109*	60*	106*
C[C@@H]1CN([C@@H](C)CO)C(=O)c2cc(C#C[C@@H](C)O)cnc2O[C@H]1CN(C)C(=O)c1ccccc1F	0	-49	-1	x	x	x	x
Cc1ccc(S(=O)(=O)N(C)C[C@@H]2OCCCC[C@H](C)Oc3ccc(NS(=O)(=O)c4cccs4)cc3C(=O)N([C@H](C)CO)C[C@@H]2C)cc1	-1	119*	1	96*	42	-25	-7
COc1ccc(NC(=O)Nc2ccc3c(c2)C(=O)N([C@H](C)CO)C[C@@H](C)[C@@H](CN(C)C(=O)Nc2ccc4c(c2)OCO4)OCCCC[C@@H](C)O3)cc1	x	69	0	x	x	x	x
CC=Cc1ccc2n(c1=O)C[C@@H]1[C@@H](CO)[C@H](C(=O)N[C@H](C)c3ccccc3)[C@H]2N1CC1CC1 (mixture of isomers)	x	12	-2	x	x	x	x
COC(=O)C[C@@H]1CC[C@H]2[C@@H](COc3ccc(NS(=O)(=O)c4ccc(F)cc4)cc3C(=O)N2C)O1	x	25	2	x	x	x	x
CCc1ccc(OCC(=O)Nc2cccc(-c3nc4cc(Cl)ccc4o3)c2C)cc1	0	x	x	x	x	x	x
O=C(Nc1ccccc1F)N1[C@H](CO)[C@@H]2c3ccccc3NC[C@@H]21	x	12	0	x	x	x	x
CN1CCCCN2[C@@H](CO)[C@H](c3ccc(Br)cc3)[C@@H]2C1	x	-1	2	x	x	x	x
COC(=O)c1ccccc1NC(=O)C1CC(c2cc(Cl)c(OC)cc2OC)=NO1 (stereo unspecified)	0	x	x	x	x	x	x
COc1ccc(C#Cc2cnc3c(c2)C(=O)N([C@H](C)CO)C[C@@H](C)[C@@H](CN(C)C(=O)Nc2cccc(OC)c2)O3)cc1	-7	u	-3	110*	82	-19	13
C[C@H](CO)N1C[C@H](C)[C@H](CN(C)Cc2ccc(C(F)(F)F)cc2)OCCCC[C@H](C)Oc2ccc(NS(=O)(=O)c3cccs3)cc2C1=O	x	x	1	x	x	x	x
CCCNC(=O)N1CC2(C1)[C@@H](c1ccccc1)[C@@H](CO)N2Cc1ccccn1	x	x	-1	x	x	x	x
O=C(C[C@@H]1CC[C@@H]2[C@H](COC[C@H](O)CN2CCC(F)(F)F)O1)NCC1CCCCC1	x	117*	2	9	13	-11	-20
O=C(Nc1cccc(F)c1)N1CCCCN2[C@H](C1)[C@@H](c1ccc(-c3ccccc3F)cc1)[C@@H]2CO	x	101*	0	u	u	96*	102*
O=C(Nc1ccccc1)N1C[C@@H]2[C@H](c3ccccc31)[C@@H](CO)N2CC1CCCC1	x	-19	1	x	x	x	x
COc1ccccc1-c1cc(=O)c2ccccc2o1	-1	x	x	x	x	x	x
SMILES	IDH1 mut inh	T cruzi growth-1	KDM4C inh	T cruzi growth-2	T cruzi growth-3	3T3 cytotox	3T3 cytotox 2
CCC(=O)N1CC2(C1)[C@@H](c1ccccc1)[C@@H](CO)N2CCC(F)(F)F	x	x	0	x	x	x	x
CNC[C@@H]1Oc2cc(C#CCC3CCCC3)ccc2S(=O)(=O)N([C@@H](C)CO)C[C@H]1C	0	u	1	101*	60	u	105*
CCC(=O)N1CCCCN2[C@@H](CO)[C@H](c3ccc(C#Cc4ccccc4)cc3)[C@@H]2C1	x	112*	0	105*	73	59*	105*
C[C@H](CO)N1C[C@H](C)[C@@H](CN(C)S(=O)(=O)c2ccccc2)Oc2cc(-c3cccc(F)c3)ccc2S1(=O)=O	-1	115*	-1	101*	56	22	29*
Cc1ccc(-c2ccc3c(c2)O[C@@H](CN(C)C(=O)C2CCC2)[C@@H](C)CN([C@H](C)CO)S3(=O)=O)cc1	x	63	0	x	x	x	x
CN1C(=O)c2cc(NC(=O)c3ccc(F)c(F)c3)ccc2OC[C@@H]2O[C@@H](CC(=O)N[C@H]3CCN(Cc4ccccc4)C3)CC[C@H]21	x	99*	-4	u	84	-19	-1
O=C(NCC1CC1)[C@@H]1[C@@H](CO)[C@@H]2Cn3c(ccc(-c4cccc(F)c4)c3=O)[C@@H]2N1CC1CC1	x	66	8	x	x	x	x
CCCC#Cc1ccc([C@@H]2[C@@H](CO)N3CCCCN(Cc4ccncc4)C[C@@H]23)cc1	x	95	6	x	x	x	x

High-throughput results deposited in PubChem by Broad Institute.
